Tests used:
Assay type in all cases: functional, Mus musculus
P388 [1] = assay: Weight difference observed in survivors treated for antitumor activity against P388 Lymphocytic Leukemia system at a dose of 24 mg/kg
P388 [2] = assay: Number of Survivors determined for antitumor activity against P388 Lymphocytic Leukemia system on day 5 at a dose of 192 mg/kg (6 out of 6)
P388 [3] = assay: Weight difference observed in survivors treated for antitumor activity against P388 Lymphocytic Leukemia system at a dose of 96 mg/kg
P388 [4] = assay: Number of Survivors determined for antitumor activity against P388 Lymphocytic Leukemia system on day 5 at a dose of 24 mg/kg (6 out of 6)
P388 [5] = assay: Weight difference observed in survivors treated for antitumor activity against P388 Lymphocytic Leukemia system at a dose of 48 mg/kg
P388 [6] = assay: Survival rate of the animals determined for antitumor activity against P388 Lymphocytic Leukemia system at a dose of 192 mg/kg
P388 [7] = assay: Survival rate of the animals determined for antitumor activity against P388 Lymphocytic Leukemia system at a dose of 48 mg/kg
P388 [8] = assay: Number of Survivors determined for antitumor activity against P388 Lymphocytic Leukemia system on day 5 at a dose of 48 mg/kg (6 out of 6)
P388 [9] = assay: Weight difference observed in survivors treated for antitumor activity against P388 Lymphocytic Leukemia system at a dose of 192 mg/kg
P388 [10] = assay: Number of Survivors determined for antitumor activity against P388 Lymphocytic Leukemia system on day 5 at a dose of 96 mg/kg(6 out of 6)
P388 [11] = assay: Survival rate of the animals determined for antitumor activity against P388 Lymphocytic Leukemia system at a dose of 24 mg/kg
P388 [12] = assay: Survival rate of the animals determined for antitumor activity against P388 Lymphocytic Leukemia system at a dose of 96 mg/kg
P388 [13] = assay: Weight difference observed in survivors treated for antitumor activity against P388 Lymphocytic Leukemia system at a dose of 1600 mg/kg (Group II)
In short: (§1)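 P388 lymphocytic leukemia screen run in separate test groups (I–IV). Each group includes its own indicine N-oxide internal control, listed as the group's first entry. Survival and survivor weight change are read against that control. Material was limited, so some analogues were screened up to about 200 mg/kg maximum.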

P388 [14] = assay: Number of Survivors determined for antitumor activity against P388 Lymphocytic Leukemia system on day 5 at a dose of 400 mg/kg (Group III)(6 out of 6)
P388 [15] = assay: Number of Survivors determined for antitumor activity against P388 Lymphocytic Leukemia system on day 5 at a dose of 1600 mg/kg (Group II)(6 out of 6)
P388 [16] = assay: Number of Survivors determined for antitumor activity against P388 Lymphocytic Leukemia system on day 5 at a dose of 800 mg/kg (Group I)(6 out of 6)
P388 [17] = assay: Survival rate of the animals determined for antitumor activity against P388 Lymphocytic Leukemia system at a dose of 400 mg/kg (Group II); in short: as §1
P388 [18] = assay: Number of Survivors determined for antitumor activity against P388 Lymphocytic Leukemia system on day 5 at a dose of 200 mg/kg (Group IV)(6 out of 6)
P388 [19] = assay: Number of Survivors determined for antitumor activity against P388 Lymphocytic Leukemia system on day 5 at a dose of 1600 mg/kg (Group III)(5 out of 6)
P388 [20] = assay: Number of Survivors determined for antitumor activity against P388 Lymphocytic Leukemia system on day 5 at a dose of 800 mg/kg (Group III)(6 out of 6)
P388 [21] = assay: Weight difference observed in survivors treated for antitumor activity against P388 Lymphocytic Leukemia system at a dose of 800 mg/kg (Group II)
P388 [22] = assay: Weight difference observed in survivors treated for antitumor activity against P388 Lymphocytic Leukemia system at a dose of 1600 mg/kg (Group III); in short: as §1
P388 [23] = assay: Weight difference observed in survivors treated for antitumor activity against P388 Lymphocytic Leukemia system at a dose of 400 mg/kg (Group IV); in short: as §1
P388 [24] = assay: Weight difference observed in survivors treated for antitumor activity against P388 Lymphocytic Leukemia system at a dose of 800 mg/kg (Group IV)
P388 [25] = assay: Survival rate of the animals determined for antitumor activity against P388 Lymphocytic Leukemia system at a dose of 1600 mg/kg (Group I)
P388 [26] = assay: Number of Survivors determined for antitumor activity against P388 Lymphocytic Leukemia system on day 5 at a dose of 400 mg/kg (Group I)(6 out of 6)
P388 [27] = assay: Number of Survivors determined for antitumor activity against P388 Lymphocytic Leukemia system on day 5 at a dose of 1600 mg/kg (Group IV)(5 out of 6)
P388 [28] = assay: Weight difference observed in survivors treated for antitumor activity against P388 Lymphocytic Leukemia system at a dose of 200 mg/kg (Group IV); in short: as §1
P388 [29] = assay: Survival rate of the animals determined for antitumor activity against P388 Lymphocytic Leukemia system at a dose of 200 mg/kg (Group I)
P388 [30] = assay: Number of Survivors determined for antitumor activity against P388 Lymphocytic Leukemia system on day 5 at a dose of 1600 mg/kg (Group I) (6 out of 6)
P388 [31] = assay: Survival rate of the animals determined for antitumor activity against P388 Lymphocytic Leukemia system at a dose of 400 mg/kg (Group III); in short: as §1
P388 [32] = assay: Survival rate of the animals determined for antitumor activity against P388 Lymphocytic Leukemia system at a dose of 800 mg/kg (Group II); in short: as §1
P388 [33] = assay: Weight difference observed in survivors treated for antitumor activity against P388 Lymphocytic Leukemia system at a dose of 1600 mg/kg (Group IV); in short: as §1
P388 [34] = assay: Number of Survivors determined for antitumor activity against P388 Lymphocytic Leukemia system on day 5 at a dose of 200 mg/kg (Group I)(6 out of 6)
P388 [35] = assay: Weight difference observed in survivors treated for antitumor activity against P388 Lymphocytic Leukemia system at a dose of 200 mg/kg (Group I); in short: as §1
P388 [36] = assay: Survival rate of the animals determined for antitumor activity against P388 Lymphocytic Leukemia system at a dose of 1600 mg/kg (Group II)
P388 [37] = assay: Survival rate of the animals determined for antitumor activity against P388 Lymphocytic Leukemia system at a dose of 400 mg/kg (Group IV); in short: as §1
P388 [38] = assay: Survival rate of the animals determined for antitumor activity against P388 Lymphocytic Leukemia system at a dose of 200 mg/kg (Group II); in short: as §1
P388 [39] = assay: Weight difference observed in survivors treated for antitumor activity against P388 Lymphocytic Leukemia system at a dose of 400 mg/kg (Group III); in short: as §1
P388 [40] = assay: Weight difference observed in survivors treated for antitumor activity against P388 Lymphocytic Leukemia system at a dose of 800 mg/kg (Group III)
P388 [41] = assay: Survival rate of the animals determined for antitumor activity against P388 Lymphocytic Leukemia system at a dose of 800 mg/kg (Group I); in short: as §1
P388 [42] = assay: Survival rate of the animals determined for antitumor activity against P388 Lymphocytic Leukemia system at a dose of 200 mg/kg (Group IV); in short: as §1
P388 [43] = assay: Survival rate of the animals determined for antitumor activity against P388 Lymphocytic Leukemia system at a dose of 800 mg/kg (Group IV); in short: as §1
P388 [44] = assay: Weight difference observed in survivors treated for antitumor activity against P388 Lymphocytic Leukemia system at a dose of 200 mg/kg (Group III); in short: as §1
P388 [45] = assay: Number of Survivors determined for antitumor activity against P388 Lymphocytic Leukemia system on day 5 at a dose of 800 mg/kg (Group IV)(6 out of 6)
P388 [46] = assay: Number of Survivors determined for antitumor activity against P388 Lymphocytic Leukemia system on day 5 at a dose of 400 mg/kg (Group IV)(6 out of 6)
P388 [47] = assay: Survival rate of the animals determined for antitumor activity against P388 Lymphocytic Leukemia system at a dose of 200 mg/kg (Group III); in short: as §1
P388 [48] = assay: Survival rate of the animals determined for antitumor activity against P388 Lymphocytic Leukemia system at a dose of 800 mg/kg (Group III); in short: as §1
P388 [49] = assay: Survival rate of the animals determined for antitumor activity against P388 Lymphocytic Leukemia system at a dose of 400 mg/kg (Group I); in short: as §1
P388 [50] = assay: Weight difference observed in survivors treated for antitumor activity against P388 Lymphocytic Leukemia system at a dose of 400 mg/kg (Group II); in short: as §1
P388 [51] = assay: Number of Survivors determined for antitumor activity against P388 Lymphocytic Leukemia system on day 5 at a dose of 200 mg/kg (Group II)(6 out of 6)
P388 [52] = assay: Number of Survivors determined for antitumor activity against P388 Lymphocytic Leukemia system on day 5 at a dose of 400 mg/kg (Group II)(6 out of 6)
P388 [53] = assay: Number of Survivors determined for antitumor activity against P388 Lymphocytic Leukemia system on day 5 at a dose of 200 mg/kg (Group III)(6 out of 6)
P388 [54] = assay: Weight difference observed in survivors treated for antitumor activity against P388 Lymphocytic Leukemia system at a dose of 200 mg/kg (Group II); in short: as §1
P388 [55] = assay: Number of Survivors determined for antitumor activity against P388 Lymphocytic Leukemia system on day 5 at a dose of 800 mg/kg (Group II)(6 out of 6)
P388 [56] = assay: Weight difference observed in survivors treated for antitumor activity against P388 Lymphocytic Leukemia system at a dose of 1600 mg/kg (Group I); in short: as §1
P388 [57] = assay: Weight difference observed in survivors treated for antitumor activity against P388 Lymphocytic Leukemia system at a dose of 800 mg/kg (Group I)
P388 [58] = assay: Weight difference observed in survivors treated for antitumor activity against P388 Lymphocytic Leukemia system at a dose of 400 mg/kg (Group I); in short: as §1

CC(C)C(O)(C(=O)OCC1=CC[N+]2([O-])CC[C@@H](O)C12)C(C)O (stereo in doubt; form 3)
T-C (P388 [1]): -0.1 | Survivors (P388 [2]): 6 | T-C (P388 [3]): -0.1 | Survivors (P388 [4]): 6 | T-C (P388 [5]): -0.4 | T/C (P388 [6]): 109% | T/C (P388 [7]): 105% | Survivors (P388 [8]): 6 | T-C (P388 [9]): -1.1 | Survivors (P388 [10]): 6 | T/C (P388 [11]): 100% | T/C (P388 [12]): 107%

CC(C)[C@](O)(C(=O)OCC1=CC[N+]2([O-])CC[C@@H](O)[C@@H]12)[C@H](C)O (stereo partly drawn) [INDICINE N-OXIDE]
T-C (P388 [13]): -3.7 | Survivors (P388 [14]): 6 | Survivors (P388 [15]): 6 | Survivors (P388 [16]): 6 | T/C (P388 [17]): 145% | Survivors (P388 [18]): 6 | Survivors (P388 [19]): 5 | Survivors (P388 [20]): 6 | T-C (P388 [21]): -3.3 | T-C (P388 [22]): -5.8 | T-C (P388 [23]): -1.7 | T-C (P388 [24]): -2.6 | T/C (P388 [25]): 142% | Survivors (P388 [26]): 6 | Survivors (P388 [27]): 5 | T-C (P388 [28]): -0.7 | T/C (P388 [29]): 133% | Survivors (P388 [30]): 6 | T/C (P388 [31]): 191% | T/C (P388 [32]): 200% | T-C (P388 [33]): -2.9 | Survivors (P388 [34]): 6 | T-C (P388 [35]): -1.6 | T/C (P388 [36]): 117% | T/C (P388 [37]): 146% | T/C (P388 [38]): 120% | T-C (P388 [39]): -4.3 | T-C (P388 [40]): -4.7 | T/C (P388 [41]): 160% | T/C (P388 [42]): 140% | T/C (P388 [43]): 112% | T-C (P388 [44]): -2.9 | Survivors (P388 [45]): 6 | Survivors (P388 [46]): 6 | T/C (P388 [47]): 170% | T/C (P388 [48]): 200% | T/C (P388 [49]): 151% | T-C (P388 [50]): -1.9 | Survivors (P388 [51]): 6 | Survivors (P388 [52]): 6 | Survivors (P388 [53]): 6 | T-C (P388 [54]): -0.5 | Survivors (P388 [55]): 6 | T-C (P388 [56]): -2.2 | T-C (P388 [57]): -3.2 | T-C (P388 [58]): -1.6

From ChEMBL document CHEMBL1123145, “Synthesis of pyrrolizidine alkaloids indicine, intermedine, lycopsamine, and analogues and their N-oxides. Potential antitumor agents” (1985)
